Rows were chosen to be rich in hits. Some 1.9% of all compounds tested hit in one or more screens of this group.
SR-BI uptake up: activators of SR-BI mediated DiI-HDL uptake, primary screen, ldlA[mSR-BI] CHO cells, DiI fluorescence | hit rate 0.096% among 320,000 | activation, % at 12.5 µM | 3 h; 100 = double the neutral-control signal;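 active = mean replicate activation of at least 60% and every replicate at or above 60%; inconclusive = mean or all-replicate condition met, but not both; inactive = mean below 60% and not all replicates reaching 60%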
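Assay system: LDL receptor-deficient CHO ldlA cells overexpressing murine SR-BI / Medium: BSA-supplemented, HEPES-buffered Ham's F12, pH 7.4 / Probe or stimulus: DiI-labelled HDL at 10 µg/mL final / Timing: compound with DiI-HDL co-incubation, 3 h at 37 °C / Technique: bottom-read cell fluorescence after medium removal, ex 550/em 595 nm / Measure: HDL uptake via cellular fluorescence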
Neddylation inh: inhibitors of cullin neddylation, primary screen, biochemical, TR-FRET, uHTS, NAE and Ubc12; NEDD8-conjugating enzyme Ubc12 (Homo sapiens) + NEDD8-activating enzyme E1 regulatory …; inhibition, % at 25 µM; hit rate 0.58% among 360,000; AID 651699, 2012; in the data active = inhibition above about 36%
Target sequence (P61081 whole entry, looked up): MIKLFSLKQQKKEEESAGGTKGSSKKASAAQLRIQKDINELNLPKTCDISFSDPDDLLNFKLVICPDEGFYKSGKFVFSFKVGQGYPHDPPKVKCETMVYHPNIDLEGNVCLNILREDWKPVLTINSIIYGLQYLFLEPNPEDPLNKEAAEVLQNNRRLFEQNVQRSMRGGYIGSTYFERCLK
Target sequence (Q13564 whole entry, looked up): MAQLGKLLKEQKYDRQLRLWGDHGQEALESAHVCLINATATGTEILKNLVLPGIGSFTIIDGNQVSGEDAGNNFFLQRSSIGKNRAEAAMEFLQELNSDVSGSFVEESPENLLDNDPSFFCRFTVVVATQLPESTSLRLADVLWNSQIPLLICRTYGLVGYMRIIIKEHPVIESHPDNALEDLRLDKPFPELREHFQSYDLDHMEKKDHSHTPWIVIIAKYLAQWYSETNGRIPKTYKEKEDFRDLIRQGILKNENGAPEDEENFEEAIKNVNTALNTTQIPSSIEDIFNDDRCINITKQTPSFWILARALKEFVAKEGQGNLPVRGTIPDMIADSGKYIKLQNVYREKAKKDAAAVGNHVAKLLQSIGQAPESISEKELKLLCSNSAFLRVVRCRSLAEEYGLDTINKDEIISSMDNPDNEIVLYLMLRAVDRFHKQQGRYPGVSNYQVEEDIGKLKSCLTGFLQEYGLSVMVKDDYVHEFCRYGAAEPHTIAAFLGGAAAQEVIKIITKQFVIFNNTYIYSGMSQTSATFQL
UBC13 inh: UBC13 polyubiquitin chain formation inhibitors, primary screen, biochemical, TR-FRET, uHTS. Ubiquitin-conjugating enzyme E2 N (Homo sapiens), P61088. inhibition, % at 20 µM. hit rate 0.47% among 330,000. AID 485273, 2010; in the data active = inhibition above about 45%, passing the limit was not always enough; inconclusive = no clear call, values can overlap the other calls
SR-BI HDL uptake: inhibitors of SR-BI mediated HDL lipid uptake, primary screen, ldlA[mSR-BI] cells, fluorescence, single point; Scavenger receptor class B member 1 (Mus musculus), Q61009; ldlA[mSR-BI] CHO cells, DiI-HDL uptake fluorescence, 3 h; inhibition, % at 12.5 µM; hit rate 0.96% among 320,000; AID 488896, 2010;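 active = mean replicate inhibition of at least 70% and a set share of replicates each scoring 70 or more; inconclusive = meets just one of the two criteria; inactive = fails both criteria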
Each line names hits and unclear results; the compound was inactive in the other large screens.

CCOC(=O)C1CCCN(CC(=O)N(C)c2c(N)n(Cc3ccccc3)c(=O)[nH]c2=O)C1 (stereo not given)	none
Cn1cc(-c2coc3c(C(=O)NCc4ccco4)cccc23)cn1	none (no result: SR-BI uptake up, UBC13 inh, SR-BI HDL uptake)
Cc1sc(NC(=O)c2ccco2)nc1-c1ccc2c(c1)CC(C)N2C(=O)C1CC1 (stereo not given)	SR-BI HDL uptake 79
COc1ccc(N(CC(=O)NC2CCCCC2)C(=O)c2snc(C(N)=O)c2N)cc1	none
O=S1(=O)N[C@H](Cc2ccccc2)COc2cc(N3CCN(Cc4ccccc4F)CC3)ccc21	none (no result: SR-BI uptake up, UBC13 inh, SR-BI HDL uptake)
CN(CC(=O)NCCc1ccc(S(N)(=O)=O)cc1)CC(=O)Nc1ccccc1C(F)(F)F	none
O=C(NCCN1CCN(C(=O)c2ccc(Br)cc2)CC1)c1ccc(Br)cc1	SR-BI HDL uptake 71.1
O=c1c2c([N+](=O)[O-])cc([N+](=O)[O-])cc2sn1-c1ccc(Br)cc1	SR-BI HDL uptake 79.1
CCCOc1cccc(C(=O)NC(=S)Nc2cccc(NC(=O)c3ccccc3Cl)c2)c1	SR-BI HDL uptake 81
CC1(C)c2[nH]c3ccccc3c2C[C@@H]2C(=O)N(c3cc(F)ccc3F)C(=O)N21	SR-BI HDL uptake 77
CCCC(C(=O)NC1CCCC1)N(Cc1ccc2c(c1)OCO2)C(=O)c1snc(C(N)=O)c1N (stereo not given)	none
CCOC(=O)c1c(C)n(CCO)c2ccc(O)cc12	none
CC(C)CCCC(C)NC(=O)c1cc(S(=O)(=O)N2CCCCC2)ccc1N1CCOCC1 (stereo not given)	none
COc1ccc(C(=O)Nc2cccc(/C(C)=N/NC(=O)c3ccc([N+](=O)[O-])cc3)c2)cc1OC	SR-BI HDL uptake 71
C/C(=N\Nc1ccc([N+](=O)[O-])cc1)c1ccc(O)cc1	SR-BI HDL uptake 74
C=Cc1ccc(N=Cc2c(O)ccc3ccccc23)cc1	SR-BI HDL uptake 75.1
O=C(NCc1ccccc1Cl)[C@H]1CCCN1C(=O)[C@H]1CCCN1C(=O)c1ccccc1	none (no result: SR-BI uptake up, UBC13 inh, SR-BI HDL uptake)
Cc1sc(NC(=O)c2sc3nc4c(C)cccc4cc3c2N)c(C#N)c1C	SR-BI HDL uptake 90
COc1ccccc1C(=O)NC(CCSC)C(=O)NNC(=O)c1ccc(F)cc1 (stereo not given)	none
CCCCn1c(=O)[nH]c(=O)c2c1nc(-c1ccc(OCC)cc1)n2CC	none
CCCC(=O)N1CCC1(C)C(=O)Nc1ccc(-n2cccc2)cc1 (stereo not given)	none (no result: SR-BI uptake up, UBC13 inh, SR-BI HDL uptake)
O=C(NC[C@H]1CCCO1)c1cccc2c1C(=O)c1ccc(-c3ccc(F)cc3OCc3ccccc3)cc1S2(=O)=O	none
CCOc1ccc(NC(=O)CN(C)C(=O)c2cccnc2Sc2ccc(Cl)cc2)cc1OCC	SR-BI uptake up 82
Nc1ccn([C@@H]2O[C@H](CNCc3cc(Br)ccc3OCc3ccccc3)[C@@H](O)[C@H]2O)c(=O)n1	none (no result: SR-BI uptake up, UBC13 inh, SR-BI HDL uptake)
COc1ccccc1NC(=O)CN1CCC(C(=O)c2ccc(F)cc2)CC1	none
CCCOC(=O)c1c(-c2ccc(OC)cc2)oc2ccc(-c3ccc(OC)nc3)cc12	SR-BI HDL uptake 73 (not shown: Neddylation inh)
O=C1OCCN1C(=O)[C@H]1[C@H](c2ccc(F)cc2)C(c2cccc(Cl)c2)=NN1c1ccccc1	none (not shown: Neddylation inh, UBC13 inh)
CCOc1ccc(N(C(C)C(=O)N/N=C(\C)c2cccc(NC(=O)c3ccccc3)c2)S(C)(=O)=O)cc1 (stereo not given)	SR-BI HDL uptake 78
O=[N+]([O-])c1ccc(N/N=C/c2c[nH]c3ccccc23)cc1	SR-BI HDL uptake 92
Cc1ccc([C@H]2C[C@H](n3cc(-c4ccc(F)cc4)nn3)[C@@H](O)CN2CC2CCCCC2)cc1	none (no result: SR-BI uptake up, UBC13 inh, SR-BI HDL uptake)
Cc1cc2nc(C(C)(C)C)c(CC3CCCCC3)n2c(C)c1Br	none (no result: SR-BI uptake up, UBC13 inh, SR-BI HDL uptake)
Cc1cc(NS(=O)(=O)c2ccc(NC(=O)c3cc(-c4cccnc4)nc4ccc(Cl)cc34)cc2)no1	none
CCCCNC(=S)N/N=C/c1cccc(OCC)c1O	none
COc1ccc(CNC(=O)C(c2ccco2)N(C(=O)c2snc(C(N)=O)c2N)c2ccccc2OC)cc1 (stereo not given)	Neddylation inh 39 (no result: SR-BI uptake up, SR-BI HDL uptake)
Oc1ccc2ccccc2c1C=Nc1ccccc1Br	none
C/C(CCC1CC(C)OC1=O)=N\NC(N)=S (stereo not given)	SR-BI HDL uptake 70.8
COc1ccc(C2C(C#N)=C(N)Oc3cc(O)ccc32)cc1C (stereo not given)	SR-BI HDL uptake 81 (not shown: Neddylation inh)
CCOc1ccc(Br)cc1CNc1ccc2c(c1)OCCO2	none
COc1cc(NC(=O)c2cccc(C)c2)ccc1NC(=O)c1cc2ccccc2o1	SR-BI HDL uptake 85 (not shown: Neddylation inh)
CC1(C2CC2)NC(=O)N(CC(=O)Nc2ccc(OC(F)F)cc2)C1=O (stereo not given)	none (no result: SR-BI uptake up, UBC13 inh, SR-BI HDL uptake)
O=c1cc(-c2ccccc2)oc2ccccc12	none
COc1ccc(OC)c(NC(=O)c2sc3nc(Cc4ccccc4)cc(C(F)(F)F)c3c2N)c1	SR-BI HDL uptake 71.2
COc1cc(C(=O)Nc2cccc(NC(=O)c3cccs3)c2)cc(OC)c1OC	SR-BI HDL uptake 78
Cn1c(SCc2cccc(C(F)(F)F)c2)nnc1-c1ccco1	SR-BI uptake up 164
COC(=O)c1c(-c2cc(OC)cc(OC)c2)sc2ccc(OC)cc12	none
CCOc1ccc(C(=O)CCC(=O)Nc2cccc(S(=O)(=O)N3CCCCC3)c2)cc1	none
COc1ccc(N2C(C)=CS/C2=C(/C#N)c2nnc(N3CCOCC3)n2-c2ccccc2)cc1	none
O=C(O)c1ccccc1/C=N/NC(=O)c1cc(-c2ccco2)nc2ccccc12	Neddylation inh 49
Oc1ccc(C[C@H]2CNC(=S)N2CC2CCCN2C[C@H](Cc2ccccc2)N2C[C@H](Cc3ccc(O)cc3)N(CC3CCCCCC3)C2=S)cc1 (stereo not given in full)	SR-BI uptake up 86 (no result: UBC13 inh)
CNC(=O)c1sc2nc(-c3ccc(OC)cc3)cn2c1C	none
CCCCCCC(=O)Nc1nc(C)c(-c2csc(Nc3ccccc3OC)n2)s1	SR-BI HDL uptake 80
O=C(O)c1cccc(NC(=S)NC(=O)c2cccc(OCc3ccccc3)c2)c1	SR-BI uptake up 68
C[C@H]1Cn2cnc(C(=O)Nc3ccccc3)c2C(=O)N1	none (no result: SR-BI uptake up, UBC13 inh, SR-BI HDL uptake)
COc1ccc(C(=O)c2c(-c3ccc(OC)cc3)oc3ccc(-c4cc(OC)c(OC)c(OC)c4)cc23)cc1	UBC13 inh inconclusive, SR-BI HDL uptake 73
CCC(=NNc1ccc([N+](=O)[O-])cc1[N+](=O)[O-])c1ccccc1	none (no result: SR-BI uptake up, UBC13 inh, SR-BI HDL uptake)
O=C(Nc1cccnc1)/C(N=Nc1ccc(Cl)c(C(F)(F)F)c1)=C(\O)c1ccccc1	SR-BI HDL uptake 77
CCN(CC)CCN(C(=O)c1ccc(C(=O)c2ccccc2)cc1)c1nc2cc3c(cc2s1)OCO3	none
Cc1cccc(NC(=O)CCS(=O)(=O)c2cccc3nsnc23)c1C	SR-BI uptake up 70
CCn1cc(C(=O)NCCc2ccccc2)c(=O)c2cc(S(=O)(=O)N3CCCC3)ccc21	SR-BI HDL uptake 72.9
Cc1ccc(C(=O)NNC(=O)c2ccc3ccccc3c2O)cc1	SR-BI HDL uptake 111

Source: PubChem BioAssay (several laboratories)
